From article PMC2748801 (Journal of the American Chemical Society, 2009) come the findings set out here.

Square brackets hold non-standard residues; d marks the D form. Ends that are not written are not given here. Orn = NCCC[C@H](N)C(=O)O; Dab = NCC[C@H](N)C(=O)O; Dap = NC[C@H](N)C(=O)O

Data set [1] in a line: Circular dichroism, α-helical content of peptide alone. Type of data set: physicochemical. The conditions noted are these: CD; for helicity (first value): 10 mM H3PO4, 20 °C; for helicity (second value): 50% TFE in 10 mM H3PO4, 20 °C. The essentials: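 Far-UV CD spectra of each free peptide, with no RNA, at 20 °C under temperature control, in 10 mM H3PO4 and in 50% TFE in the same buffer. Scans ran 190–250 nm with 1 nm bandwidth, 0.5 nm data pitch, 20 nm/min, 16 s response and 0.1 cm path, averaging three accumulations. α-Helical content was calculated from the spectra.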
In general terms: CD spectra are sensitive to the conformation of chiral molecules.

The subject of data set [2] is hairpin from IRES domain IV of HCV (IRES). The data set is classed as binding. The following applies: for Discrimination ratio against IRES RNA: average Kd against other hairpins (RRE, TAR, 16S A-site)/Kd against IRES; for Kd against IRES hairpin (in words): fluorescence anisotropy, 3i and 3j relative to 3d. Background: In fluorescence polarisation assays a small probe gives low polarisation when free and higher when bound to something large.

In the case of Ac-LKKLLKLLKKLLKWAG-NH2 [2u], in data set [1], the “helicity (first value)” value came out at 20% and the “helicity (second value)” value came to 52%. Besides, in data set [2], the “Discrimination ratio against IRES RNA” value is reported as 14 and the “Kd against IRES hairpin (in words)” value is “subnanomolar”.

For Ac-LKKLLKLLKKLWKLAG-NH2 [2t], in data set [1], the “helicity (first value)” value turned out to be 12% and the “helicity (second value)” value amounted to 58%. Besides, the “Discrimination ratio against IRES RNA” value in data set [2] is given as 5.8.

On to Ac-LKKLLKLLKKWLKLAG-NH2 [2s], for which, in data set [1], the “helicity (first value)” value came to 27% and the “helicity (second value)” value was found to be 60%. The “Discrimination ratio against IRES RNA” value in data set [2] was 5.8.

On to Ac-LKKLLKLWKKLLKLAG-NH2 [2r], for which, in data set [1], the “helicity (first value)” value was 14% and the “helicity (second value)” value is 59%. For the same substance, in data set [2], the “Discrimination ratio against IRES RNA” value came to 0.67.

Consider Ac-LKKLLKWLKKLLKLAG-NH2 [2q], for which, in data set [1], the “helicity (first value)” value was found to be 19% and the “helicity (second value)” value came out at 71%. In addition, in data set [2], the “Discrimination ratio against IRES RNA” value amounted to 15 and the “Kd against IRES hairpin (in words)” value was “subnanomolar”.

For Ac-LKKLWKLLKKLLKLAG-NH2 [2p], in data set [1], the “helicity (first value)” value is 20% and the “helicity (second value)” value is listed as 56%. Moreover, the “Discrimination ratio against IRES RNA” value in data set [2] came to 3.3.

Take Ac-LKKWLKLLKKLLKLAG-NH2 [2o]: in data set [1], the “helicity (first value)” value worked out at 4.6% and the “helicity (second value)” value is on record as 52%. For the same substance, in data set [2], the “Discrimination ratio against IRES RNA” value is listed as 5.5.

Consider Ac-WKKLLKLLKKLLKLAG-NH2 [2n], for which, in data set [1], the “helicity (first value)” value was 48% and the “helicity (second value)” value is listed as 65%. In data set [2], the “Discrimination ratio against IRES RNA” value is 2.4 and the “Kd against IRES hairpin (in words)” value was “subnanomolar”.

As to LKKLLKLLKKLL[Dab]LAG [2h], in data set [1], the “helicity (first value)” value stood at 24% and the “helicity (second value)” value is listed as 34%. The “Discrimination ratio against IRES RNA” value in data set [2] came to 2.0.

As for LKKLLKLLKKLL[Dap]LAG [2i], in data set [1], the “helicity (first value)” value is listed as 39% and the “helicity (second value)” value was found to be 54%. Also, the “Discrimination ratio against IRES RNA” value in data set [2] came out at 12.

Turning to LKKLLKLLKKLL[Dap]WAG [3g], in data set [1], the “helicity (first value)” value stood at 41% and the “helicity (second value)” value came out at 63%. In addition, in data set [2], the “Discrimination ratio against IRES RNA” value is reported as 9.4.

For LKKLLKLLKKLL[Orn]LAG [2g], in data set [1], the “helicity (first value)” value is 36% and the “helicity (second value)” value is given as 53%. In addition, in data set [2], the “Discrimination ratio against IRES RNA” value is on record as 3.3.

Consider LKKLLKLL[Dab]KLLKLAG [2e], for which, in data set [1], the “helicity (first value)” value was determined as 43% and the “helicity (second value)” value is 57%. For the same substance, the “Discrimination ratio against IRES RNA” value in data set [2] was found to be 6.5.

Take LKKLLKLL[Dap]KLLKLAG [2f]: in data set [1], the “helicity (first value)” value came to 25% and the “helicity (second value)” value is given as 57%. In data set [2], the “Discrimination ratio against IRES RNA” value is 0.6.

In the case of LKKLLKLL[Orn]KLLKLAG [2d], in data set [1], the “helicity (first value)” value was 28% and the “helicity (second value)” value came to 57%. For the same substance, the “Discrimination ratio against IRES RNA” value in data set [2] was 9.1.

For the substance LKKLLKLL[Orn]KLLKWAG [3f], in data set [1], the “helicity (first value)” value worked out at 36% and the “helicity (second value)” value is reported as 58%. The “Discrimination ratio against IRES RNA” value in data set [2] is 1.0.

With LKKLLKLL[Orn]KLL[Dap]LAG [2k], in data set [1], the “helicity (first value)” value is 48% and the “helicity (second value)” value is reported as 61%. Further, in data set [2], the “Discrimination ratio against IRES RNA” value came to 25.

In the case of LKKLLKLL[Orn]KLL[Dap]WAG [3h], in data set [1], the “helicity (first value)” value turned out to be 12% and the “helicity (second value)” value turned out to be 56%. Also, in data set [2], the “Discrimination ratio against IRES RNA” value came out at 1.6.

As for LKKLLKWLKKLL[Dap]LAG [3c], in data set [1], the “helicity (first value)” value was 29% and the “helicity (second value)” value was 36%. Further, the “Discrimination ratio against IRES RNA” value in data set [2] came out at 17.

For LKKLLKWL[Orn]KLLKLAG [3b], in data set [1], the “helicity (first value)” value was 34% and the “helicity (second value)” value came to 52%. In addition, the “Discrimination ratio against IRES RNA” value in data set [2] worked out at 4.2.

Regarding LKKLLKWL[Orn]KLL[Dap]LAG [3d], in data set [1], the “helicity (first value)” value was found to be 32% and the “helicity (second value)” value stood at 38%. In addition, the “Discrimination ratio against IRES RNA” value in data set [2] was found to be 45.

For LKKLL[Dab]LLKKLLKLAG [2b], in data set [1], the “helicity (first value)” value worked out at 23% and the “helicity (second value)” value was 63%. Besides, the “Discrimination ratio against IRES RNA” value in data set [2] was 6.3.

Regarding LKKLL[Dab]LLKKLLKWAG [3e], in data set [1], the “helicity (first value)” value turned out to be 39% and the “helicity (second value)” value was 45%. Also, the “Discrimination ratio against IRES RNA” value in data set [2] is reported as 28.

On to LKKLL[Dab]LLKKLL[Dap]LAG [2l], for which, in data set [1], the “helicity (first value)” value came to 40% and the “helicity (second value)” value was 50%. Moreover, the “Discrimination ratio against IRES RNA” value in data set [2] is given as 13.

As for LKKLL[Dab]LL[Orn]KLLKLAG [2j], in data set [1], the “helicity (first value)” value is recorded as 49% and the “helicity (second value)” value worked out at 57%. In addition, the “Discrimination ratio against IRES RNA” value in data set [2] is listed as 6.3.

With LKKLL[Dab]LL[Orn]KLL[Dap]LAG [2m], in data set [1], the “helicity (first value)” value came out at 49% and the “helicity (second value)” value is listed as 69%. Also, the “Discrimination ratio against IRES RNA” value in data set [2] worked out at 4.9.

LKKLL[Dab]WLKKLLKLAG [3a]: in data set [1], the “helicity (first value)” value stood at 29% and the “helicity (second value)” value came to 55%. The “Discrimination ratio against IRES RNA” value in data set [2] is on record as 10.

As to LKKLL[Dap]LLKKLLKLAG [2c], in data set [1], the “helicity (first value)” value was found to be 26% and the “helicity (second value)” value was found to be 61%. For the same substance, in data set [2], the “Discrimination ratio against IRES RNA” value worked out at 2.4.

For the substance LKKLL[Orn]LLKKLLKLAG [2a], in data set [1], the “helicity (first value)” value is reported as 13% and the “helicity (second value)” value is given as 82%. In addition, the “Discrimination ratio against IRES RNA” value in data set [2] worked out at 2.5.
